ChEMBL document CHEMBL1152668, “Synthesis, reactivity and biological evaluation of novel halogenated tripentones” (Bioorg Med Chem, 2009)
Active and inactive are the calls of the source. The rule behind the calls is not given here.

Tests used:
KB [1] = assay: Growth inhibition of human KB cells at 10 uM after 72 hrs by MTS assay; type: functional; conditions: read-out: GI
KB [2] = assay: Growth inhibition of human KB cells at 1 uM after 72 hrs by MTS assay; type: functional; conditions: read-out: GI
L1210 = assay: Cytotoxicity against mouse L1210 cells after 72 hrs by MTS assay; type: functional, cell-based; conditions: L1210, 72 h
KB [3] = assay: Cytotoxicity against human KB cells at 0.05 to 1000 nM after 72 hrs by MTS assay; type: functional, cell-based
Method in brief: (§1)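 Cells maintained in D-MEM with 10% fetal calf serum, penicillin, streptomycin and fungizone under 5% CO2. Plated in 96-well plates and dosed 24 h later with compound in DMSO, 0.05 nM to 1 µM, with 1% DMSO vehicle controls. After 72 h, MTS added for 3 h at 37 °C and A490 read. Inhibition = (1 − OD treated/OD control)×100; IC50 from separate duplicates.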

HCT-116 = assay: Cytotoxicity against human HCT116 cells at 0.05 to 1000 nM after 72 hrs by MTS assay; type: functional, cell-based
Method in brief: (§2)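 Cultured in RPMI medium under 5% CO2, then seeded in 96-well plates and treated 24 h later with DMSO solutions at 0.05 nM–1 µM, with 1% DMSO vehicle controls. After 72 h exposure, MTS incubated 3 h at 37 °C and absorbance read at 490 nm. Inhibition = (1 − OD490 treated/OD490 control)×100; IC50 from separate duplicate experiments.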

HCT-15 = assay: Cytotoxicity against human HCT15 cells at 0.05 to 1000 nM after 72 hrs by MTS assay; type: functional, cell-based; method in brief: as §2
HL-60 = assay: Cytotoxicity against human HL60 cells at 0.05 to 1000 nM after 72 hrs by MTS assay; type: functional, cell-based; method in brief: as §2
MCF7 = assay: Cytotoxicity against human MCF7 cells at 0.05 to 1000 nM after 72 hrs by MTS assay; type: functional, cell-based; method in brief: as §2
MRC5 = assay: Cytotoxicity against human MRC5 cells at 0.05 to 1000 nM after 72 hrs by MTS assay; type: cell-based; conditions: mrc5, 72 h, 1 µM; method in brief: as §1
Vero = assay: Cytotoxicity against african green monkey Vero cells at 0.05 to 1000 nM after 72 hrs by MTS assay; type: cell-based; conditions: chlorocebus sabaeus, 1 µM; method in brief: as §1

Structure (SMILES): COc1ccc(-c2csc3c2-n2cc(Br)cc2C3=O)cc1O
- inhibition of growth at 10 µM (KB [1]): 94%
- inhibition of growth at 1 µM (KB [2]): 94%
- IC50 (L1210): 0.017 µM

Structure (SMILES): COc1ccc(-c2csc3c2-n2cccc2C3=O)cc1O
- inhibition of growth at 10 µM (KB [1]): 86%
- inhibition of growth at 1 µM (KB [2]): 86%
- IC50 (L1210): 0.004 µM
- Activity (KB [3]): Active
- Activity (HCT-116): Active
- Activity (HCT-15): Active
- Activity (HL-60): Active
- Activity (MCF7): Active
- Activity (MRC5): Non-toxic
- Activity (Vero): Non-toxic

Structure (SMILES): COc1ccc(-c2csc3c2-n2cc(-c4ccc(OC)c(OC)c4)cc2C3=O)cc1O
- inhibition of growth at 10 µM (KB [1]): 97%
- inhibition of growth at 1 µM (KB [2]): 15%

Structure (SMILES): COc1ccc(-c2cc3n(c2)-c2c(-c4ccc(OC)c(O)c4)csc2C3=O)cc1
- inhibition of growth at 10 µM (KB [1]): 98%
- inhibition of growth at 1 µM (KB [2]): 94%
- IC50 (L1210): 0.113 µM

Structure (SMILES): COc1ccc(-c2csc3c2-n2cc(-c4cccnc4)cc2C3=O)cc1O
- inhibition of growth at 10 µM (KB [1]): 64%
- inhibition of growth at 1 µM (KB [2]): 20%

Structure (SMILES): COC(=O)/C=C/c1cc2n(c1)-c1c(-c3ccc(OC)c(O)c3)csc1C2=O
- inhibition of growth at 10 µM (KB [1]): 1%
- inhibition of growth at 1 µM (KB [2]): 3%

Structure (SMILES): COc1ccc(-c2cc3n(c2)-c2c(-c4ccc(OC)c(O)c4)csc2C3=O)cc1O
- inhibition of growth at 10 µM (KB [1]): 90%
- inhibition of growth at 1 µM (KB [2]): 15%

Structure (SMILES): COc1ccc(-c2csc3c2-n2cc(-c4cc(OC)c(OC)c(OC)c4)cc2C3=O)cc1O
- inhibition of growth at 10 µM (KB [1]): 35%
